# According to article PMC4207547 (Journal of Medicinal Chemistry, 2014):
# Molecular target: T1, CXCR2 (Homo sapiens, UniProt P25025)
# T1 sequence (P25025 1-360): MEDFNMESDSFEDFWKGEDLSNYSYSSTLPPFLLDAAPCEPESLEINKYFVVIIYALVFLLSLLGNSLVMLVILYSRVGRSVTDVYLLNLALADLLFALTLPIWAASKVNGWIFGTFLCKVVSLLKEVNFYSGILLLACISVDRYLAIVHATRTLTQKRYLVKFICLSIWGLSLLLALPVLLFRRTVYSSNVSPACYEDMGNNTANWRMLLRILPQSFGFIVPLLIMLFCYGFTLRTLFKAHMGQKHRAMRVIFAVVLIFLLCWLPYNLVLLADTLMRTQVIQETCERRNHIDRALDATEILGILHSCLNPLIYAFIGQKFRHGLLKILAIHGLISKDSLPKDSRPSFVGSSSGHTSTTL
# Assay: CXCL1-stimulated Ca2+ flux in whole human neutrophils
# Type: cell-based
# Settings: CXCL1-stimulated Ca2+ flux, hPMNs
# Method in brief: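 Human neutrophils were isolated from blood by dextran sedimentation, Histopaque 1077 gradient and hypotonic RBC lysis (>95% pure, >98% viable). Cells were loaded with FLIPR Calcium 3 dye in HEPES-buffered Ca/Mg-free HBSS with compound or 1% DMSO for 30 min at 37 °C, then resuspended in HEPES-HBSS with Ca2+/Mg2+ and challenged with CXCL1.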
Compound,fold improvement in potency relative to 2-carboxylate 51 [fold],fold reduction in activity relative to 7,fold lower potency than 60 [fold]
"COC(=O)c1ccccc1CSc1ccc(C(=O)Nc2ccc(F)cc2)cn1 [Compound 50, Methyl 2-((5-(4-Fluorophenylcarbamoyl)pyridin-2-ylthio)methyl)benzoate]",2,–,–
"O=C(Nc1ccc(F)cc1)c1ccc(SCc2ccccc2-c2nn[nH]n2)nc1 [Compound 52, 6-(2-(2H-Tetrazol-5-yl)benzylthio)-N-(4-fluorophenyl)nicotinamide]",~10,–,–
"CC1(C)OB(c2ccccc2CSc2ccc(C(=O)Nc3ccc(F)cc3)cn2)OC1(C)C [Compound 53, N-(4-Fluorophenyl)-6-(2-(4,4,5,5-tetramethyl-1,3,2-dioxaborolan-2-yl)benzylthio)nicotinamide]",–,approximately 7 fold,–
"O=C(Nc1ccc(OC(F)(F)F)cc1)c1ccc(SCc2ccccc2B(O)O)nc1 [Compound 54, 2-((5-(4-(Trifluoromethoxy)phenylcarbamoyl)pyridin-2-ylthio)methyl)phenylboronic acid]",–,7 fold,–
"O=C(Nc1ccncc1)c1ccc(SCc2ccccc2B(O)O)nc1 [Compound 57, 2-((5-(Pyridin-4-ylcarbamoyl)pyridin-2-ylthio)methyl)phenylboronic acid]",–,14 fold,–
"O=C(Nc1ccc(O)cc1)c1ccc(SCc2ccccc2B(O)O)nc1 [Compound 58, 2-((5-(4-Hydroxyphenylcarbamoyl)pyridin-2-ylthio)methyl)phenylboronic acid]",–,3 fold,–
"O=C(Nc1ccc(F)cn1)c1ccc(SCc2ccccc2B(O)O)nc1 [Compound 59, 2-((5-(5-Fluoropyridin-2-ylcarbamoyl)pyridin-2-ylthio)methyl)phenylboronic acid]",–,8 fold,–
"O=C(c1ccc(SCc2ccccc2B(O)O)nc1)N(Cc1ccncc1)c1ccc(F)cc1 [Compound 61, 2-((5-((4-Fluorophenyl)(pyridin-4-ylmethyl)carbamoyl)pyridin-2-ylthio)methyl)phenylboronic acid]",–,–,11

# Same assay, conditions: hPMNs; SAR discussion
row,Compound,"activity against CXCL1-stimulated Ca2+ flux, in words"
1,"O=C(Nc1ccc(F)cc1)c1ccc(SC2CCOC2=O)nc1 (stereo not shown) [Compound 9, N-(4-Fluorophenyl)-6-(2-oxotetrahydrofuran-3-ylthio)nicotinamide]",loss of activity
2,"O=C(Nc1ccc(F)cc1)c1ccc(SCS(=O)(=O)c2ccccc2)nc1 [Compound 10, N-(4-Fluorophenyl)-6-(phenylsulfonylmethylthio)nicotinamide]",loss of activity
3,"O=C(Nc1ccc(F)cc1)c1ccc(SC[N+](=O)[O-])nc1 [Compound 11, N-(4-Fluorophenyl)-6-(nitromethylthio)nicotinamide]",loss of activity
4,"CCOP(=O)(CSc1ccc(C(=O)Nc2ccc(F)cc2)cn1)OCC [Compound 12, Diethyl (5-(4-fluorophenylcarbamoyl)pyridin-2-ylthio)methylphosphonate]",loss of activity
5,"O=C(Nc1ccc(F)cc1)c1ccc(Sc2ccccc2)nc1 [Compound 45, N-(4-Fluorophenyl)-6-(phenylthio)nicotinamide]",loss of activity
6,"COC(=O)c1ccc(CSc2ccc(C(=O)Nc3ccc(F)cc3)cn2)cc1 [Compound 46, Methyl 4-((5-(4-Fluorophenylcarbamoyl)pyridin-2-ylthio)methyl)benzoate]",inactive
7,"COC(=O)c1cccc(CSc2ccc(C(=O)Nc3ccc(F)cc3)cn2)c1 [Compound 48, Methyl 3-((5-(4-Fluorophenylcarbamoyl)pyridin-2-ylthio)methyl)benzoate]",inactive
8,"O=C(O)c1ccc(NC(=O)c2ccc(SCc3ccccc3B(O)O)nc2)cc1 [Compound 55, 4-(6-(2-Boronobenzylthio)nicotinamido)benzoic acid]",abrogated all activity
9,"O=C(Nc1ccc(-c2nn[nH]n2)cc1)c1ccc(SCc2ccccc2B(O)O)nc1 [Compound 56, 2-((5-(4-(2H-Tetrazol-5-yl)phenylcarbamoyl)pyridin-2-ylthio)methyl)phenylboronic acid]",abrogated all activity
10,"O=C(c1ccc(SCc2ccccc2B(O)O)nc1)N(CC1CCCCN1)c1ccc(F)cc1 (stereo not shown) [Compound 62, 2-((5-((4-Fluorophenyl)(piperidin-2-ylmethyl)carbamoyl)pyridin-2-ylthio)methyl)phenylboronic acid]",completely devoid of activity
11,"O=C(O)CN(C(=O)c1ccc(SCc2ccccc2B(O)O)nc1)c1ccc(F)cc1 [Compound 63, 2-(6-(2-Boronobenzylthio)-N-(4-fluorophenyl)nicotinamido)acetic acid]",A similar finding

# Same assay, conditions: inhibition of CXCL1-stimulated Ca2+ flux in whole hPMNs; mean ± standard error
row,Compound,IC50 [µM]
1,"N-(4-Fluorophenyl)-6-(4-(5-methyl-1,2,4-oxadiazol-3-yl)benzylthio)nicotinamide [Compound 18]",> 5

# Same assay, conditions: read-out: inhibition of CXCL1-mediated intracellular Ca2+ release
row,Compound,inhibition at 5 µM [%]
1,"O=C(Nc1ccc(F)cc1)c1ccc(SCC2CCCCO2)nc1 (stereo not shown) [Compound 13, N-(4-Fluorophenyl)-6-((tetrahydro-2H-pyran-2-yl)methylthio)nicotinamide]",> 50
2,"O=C(Nc1ccc(F)cc1)c1ccc(SCc2ccncc2)nc1 [Compound 15, N-(4-Fluorophenyl)-6-(pyridin-4-ylmethylthio)nicotinamide]",> 50
3,"O=C(Nc1ccc(F)cc1)c1ccc(SCC2CCOCC2)nc1 [Compound 17, N-(4-Fluorophenyl)-6-((tetrahydro-2H-pyran-4-yl)methylthio)nicotinamide]",> 50
4,"O=C(Nc1ccc(F)cc1)c1ccc(SCC2CCCO2)nc1 (stereo not shown) [Compound 20, N-(4-Fluorophenyl)-6-((tetrahydrofuran-2-yl)methylthio)nicotinamide]",> 50
5,"O=C(Nc1ccc(F)cc1)c1ccc(SCc2ccc([N+](=O)[O-])o2)nc1 [Compound 22, N-(4-Fluorophenyl)-6-((5-nitrofuran-2-yl)methylthio)nicotinamide]",> 50
6,"O=C(Nc1ccc(F)cc1)c1ccc(SCc2ccccc2)nc1 [Compound 30, 6-(Benzylthio)-N-(4-fluorophenyl)nicotinamide]",> 50
7,"O=C(Nc1ccc(F)cc1)c1ccc(SCc2ccc(Cl)c(Cl)c2)nc1 [Compound 43, 6-(3,4-Dichlorobenzylthio)-N-(4-fluorophenyl)nicotinamide]",> 50

# Tested on: CXCR1
# Assay: not given
# Settings: cited from earlier work
row,Compound,"effect on CXCL8 binding to CXCR1, in words"
1,"CC(C)Cc1ccc([C@@H](C)C(=O)NS(C)(=O)=O)cc1 [reparixin, Reparixin]",no effect
